Converted amounts (≈) assume the structure as drawn.
Legend:
[1] = WHO-TDR: Cytotoxicity; format: toxicity, cell-based; conditions: human, MRC5 cells
Plasmodium falciparum K1 = assay: WHO-TDR: Malaria; format: functional, organism-based, Homo sapiens; conditions: Erythrocyte
In short: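 This whole-organism screen covered 10,000 drug-likeness-filtered and reactive-group-filtered compounds from Life Chemicals. The target was the Plasmodium falciparum K1 strain in human red blood cells, and the readout was antiplasmodial IC50.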

Trypanosoma cruzi = assay: WHO-TDR: Chagas disease; format: functional, organism-based, Homo sapiens; conditions: MRC5
In short: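 A diverse library of 10,000 compounds from Life Chemicals, filtered for drug-likeness and reactive groups, was screened against intracellular amastigotes of Trypanosoma cruzi Tulahuen CL2 beta-galactosidase strain. The parasites were grown in MRC-5SV2 human lung fibroblast host cells, and a reference drug served as positive control under previously published standard procedures. Antiparasitic potency is given as IC50.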

[2] = tested on: Trypanosoma brucei brucei; assay: WHO-TDR: Human African Trypanosomiasis (HAT); format: functional, organism-based; conditions: Squib-427
In short: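 Screening used a 10,000-compound diverse library supplied by Life Chemicals and filtered for drug-likeness and reactive groups. Whole bloodstream-form parasites of Trypanosoma brucei Squib 427 strain were assayed according to previously published standard procedures, with reference drugs as positive controls. The reported measure is IC50, reflecting antiparasitic potency.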

Leishmania infantum = assay: WHO-TDR: Leishmaniasis; format: functional, organism-based, Mus musculus; conditions: Macrophage
In short: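 The screened collection came from Life Chemicals: 10,000 diverse compounds selected after filtering for drug-likeness and reactive groups. Each was tested in a whole-organism assay against Leishmania infantum MHOM/MA(BE)/67 amastigotes inside murine peritoneal macrophages, using previously published standard procedures and a reference drug as positive control. Results are IC50 values for antiparasitic potency.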

Schistosoma mansoni = assay: WHO-TDR: Schistosomiasis; format: functional; set-up: concentration or dose not given beside the values
In short: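 A diverse library of 10,000 compounds from Life Chemicals, filtered for drug-likeness and reactive groups, was screened against whole larval and/or adult Schistosoma mansoni worms of the Puerto Rican strain. Previously published standard procedures were followed, with a reference drug as positive control. Activity is given as percent inhibition and as IC50.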

Onchocerca ochengi = assay: WHO-TDR: Onchocerciasis; format: functional; set-up: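 at 12.5 µM on microfilariae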
In short: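 A diverse library of 10,000 compounds from Life Chemicals, filtered for drug-likeness and reactive groups, was screened against whole microfilariae of Onchocerca ochengi or Onchocerca lienalis. These animal pathogens served as stand-ins for the human parasite. Activity is given as percent inhibition and as IC50.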

Brugia malayi = assay: WHO-TDR: Lymphatic Filariasis; format: functional; set-up: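 tested at 10 µM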
In short: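 A diverse library of 10,000 compounds from Life Chemicals was screened against Brugia malayi microfilariae in a whole-organism assay. The library had been filtered for drug-likeness and reactive groups. Activity is given as percent inhibition and as IC50.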

Row | IC50 (Plasmodium falciparum K1) [µg/mL] | IC50 [2] [µg/mL] | IC50 (Leishmania infantum) [µg/mL] | SMILES | IC50 [1] [µg/mL] | IC50 (Trypanosoma cruzi) [µg/mL] | % Inhibition (Schistosoma mansoni) [%] | % Inhibition (Onchocerca ochengi) [%] | % Inhibition (Brugia malayi) [%]
1 | 3.4 (≈ 8.04 µM) | 3.98 (≈ 9.41 µM) | 4.46 (≈ 10.6 µM) | Cc1ccc(C)c2sc(N(CCCn3ccnc3)C(=O)Cc3ccc(F)cc3)nc12 | 3.26 (≈ 7.73 µM) | 0.495 (≈ 1.17 µM) | 0 | 100 | 0
2 | 3.16 (≈ 6.98 µM) | 4.75 (≈ 10.5 µM) | > 14.7 | COc1ccc(OC)c2sc(N(CCCn3ccnc3)C(=O)COc3ccccc3)nc12 | 4.9 (≈ 10.8 µM) | 4.77 (≈ 10.5 µM) | 0 | 100 | 0
3 | 0.615 (≈ 1.46 µM) | 3.3 (≈ 7.85 µM) | > 13.7 | COc1ccc(C)c2sc(N(CCCn3ccnc3)C(=O)Cc3ccccc3)nc12 | 4.07 (≈ 9.68 µM) | 0.644 (≈ 1.53 µM) | 0 | 100 | 0
4 | 1.28 (≈ 2.85 µM) | 1.34 (≈ 2.97 µM) | 4.73 (≈ 10.5 µM) | COc1cccc(C(=O)N(CCCn2ccnc2)c2nc3c(C)c(C)ccc3s2)c1OC | 3.15 (≈ 6.99 µM) | 0.648 (≈ 1.44 µM) | 0 | 100 | 0
5 | 3.63 (≈ 8.15 µM) | 4.67 (≈ 10.5 µM) | > 14.4 | COc1ccc(Cl)c2sc(N(CCCn3ccnc3)C(=O)c3cccc(F)c3)nc12 | 4.08 (≈ 9.16 µM) | 3.68 (≈ 8.27 µM) | 0 | 100 | 0
6 | > 10.7 | > 10.7 | > 10.7 | O=C(CS(=O)(=O)Cc1ccccc1)Nc1cc(Cl)cc(Cl)c1 | > 10.7 | > 10.7 | 0 | 100 | 0
7 | > 14.4 | > 14.4 | > 14.4 | CCOC(=O)Cn1/c(=N\C(=O)CCCS(=O)(=O)Cc2ccccc2)sc2cc(F)ccc21 | > 14.4 | > 14.4 | 0 | 100 | 0
8 | 13.4 (≈ 24.4 µM) | 5.34 (≈ 9.71 µM) | > 16.5 | CCc1nnc(NS(=O)(=O)c2ccc(NC(=O)c3ccc(S(=O)(=O)N4CCCCC4C)cc3)cc2)s1 (stereo not drawn) | > 16.5 | > 16.5 | 0 | 100 | 0
9 | > 10.8 | 3.49 (≈ 9.71 µM) | 3.49 (≈ 9.71 µM) | O=C(Nc1nnc(CCSc2ccccc2)o1)c1ccc(Cl)cc1 | 3.41 (≈ 9.49 µM) | 3.77 (≈ 10.5 µM) | 0 | 100 | 0
10 | 6.65 (≈ 14.6 µM) | > 13.7 | > 13.7 | CCOC(=O)N1CCc2nc(NC(=O)CCCS(=O)(=O)c3ccc(F)cc3)sc2C1 | > 13.7 | > 13.7 | 0 | 100 | 0
11 | > 13.4 | > 13.4 | > 13.4 | CCc1nnc(NS(=O)(=O)c2ccc(NC(=O)c3nc4ccccc4s3)cc2)s1 | > 13.4 | > 13.4 | 0 | 100 | 0
12 | 10.7 (≈ 30 µM) | 0.337 (≈ 0.948 µM) | > 10.7 | C=CCn1c(Sc2nc3ccccc3o2)nc2c1c(=O)[nH]c(=O)n2C | > 10.7 | 4.04 (≈ 11.4 µM) | 0 | 0 | 20
13 | 6.29 (≈ 16.7 µM) | 0.099 (≈ 0.262 µM) | > 11.3 | C/C=C/Cn1c(=O)c2c(nc3n(C(C)c4ccccc4)c(C)cn23)n(C)c1=O (stereo not drawn) | > 11.3 | 3.82 (≈ 10.1 µM) | 0 | 0 | 20
14 | 2.97 (≈ 6.79 µM) | 3.81 (≈ 8.7 µM) | 4.25 (≈ 9.71 µM) | Cc1c(Cl)cccc1-n1c(-c2ccc(F)cc2)cn2c3c(=O)n(C)c(=O)n(C)c3nc12 | 6.43 (≈ 14.7 µM) | > 13.1 | 0 | 100 | 20
15 | 1.27 (≈ 3.04 µM) | 5.19 (≈ 12.4 µM) | > 16.2 | Cc1ccc(S(=O)(=O)N(CC(O)CNCc2ccco2)c2ccc(F)cc2)cc1 (stereo not drawn) | > 16.2 | 5.67 (≈ 13.5 µM) | 0 | 100 | 0
16 | > 11.3 | 9.55 (≈ 25.3 µM) | > 11.3 | Cc1ccc(S(=O)(=O)N(C)CC(O)COc2c(C)cc(C)cc2C)cc1 (stereo not drawn) | > 11.3 | 3.81 (≈ 10.1 µM) | 0 | 100 | 0

Row | IC50 (Plasmodium falciparum K1) [µg/mL] | IC50 [2] [µg/mL] | IC50 (Leishmania infantum) [µg/mL] | SMILES | IC50 [1] [µg/mL] | IC50 (Trypanosoma cruzi) [µg/mL] | % Inhibition (Schistosoma mansoni) [%] | % Inhibition (Onchocerca ochengi) [%] | % Inhibition (Brugia malayi) [%]
17 | > 13.5 | > 13.5 | > 13.5 | COc1cccc(C2C(S(=O)(=O)c3ccc(C)cc3)=C(O)C(=O)N2c2ccc(C)cc2)c1 (stereo not drawn) | > 13.5 | > 13.5 | 0 | 100 | 20
18 | > 11.3 | > 11.3 | 0.365 (≈ 1.07 µM) | COc1ccc(OC)c(Nc2c(C#N)cnc3ccc(Cl)cc23)c1 | 1.08 (≈ 3.18 µM) | 3.08 (≈ 9.07 µM) | 0 | 0 | 20
19 | 11.4 (≈ 30 µM) | > 11.4 | > 11.4 | Cc1ccc(-c2nc(CSc3nc(O)cc(C(F)(F)F)n3)c(C)o2)cc1 | > 11.4 | > 11.4 | 0 | 100 | 20
20 | 4.72 (≈ 15.5 µM) | > 9.11 | > 9.11 | Cc1noc(C)c1CCc1nc(-c2ccc(Cl)cc2)no1 | 3.27 (≈ 10.8 µM) | 2.88 (≈ 9.49 µM) | 0 | 100 | 0
21 | > 9.44 | > 9.44 | > 9.44 | CC1CCc2[nH]nc(-c3nc(-c4ccc(Cl)cc4)no3)c2C1 (stereo not drawn) | > 9.44 | 5.55 (≈ 17.6 µM) | 0 | 100 | 0
22 | 1.14 (≈ 3.78 µM) | 2.13 (≈ 7.03 µM) | > 9.08 | Cc1n[nH]c(C)c1CCc1nc(-c2ccc(Cl)cc2)no1 | > 9.08 | 1.8 (≈ 5.96 µM) | 0 | 100 | 0
23 | 7.26 (≈ 16.9 µM) | 4.08 (≈ 9.49 µM) | > 12.9 | O=c1c2nccnc2n(Cc2cccc(C(F)(F)F)c2)c(=O)n1Cc1ccc(F)cc1 | 10 (≈ 23.2 µM) | 1.19 (≈ 2.76 µM) | 25 | 100 | 0
24 | > 13.2 | > 13.2 | > 13.2 | CC(CC(=O)N1CCC(Cc2ccccc2)CC1)CC1=Nc2ccccc2S(=O)(=O)N1 (stereo not drawn) | > 13.2 | 6.58 (≈ 15 µM) | 0 | 100 | 0
25 | > 9.22 | > 9.22 | > 9.22 | Cc1ccc(-c2cc(CC(=O)Nc3cccc(C)n3)no2)cc1 | > 9.22 | > 9.22 | 0 | 100 | 0
26 | > 9.07 | > 9.07 | > 9.07 | COc1cccc(-c2cc(CC(=O)NCCC(C)C)no2)c1 | > 9.07 | > 9.07 | 0 | 100 | 0
27 | 4.59 (≈ 13.9 µM) | > 9.88 | > 9.88 | COc1cccc(-c2cc(CC(=O)Nc3nc(C)cs3)no2)c1 | > 9.88 | > 9.88 | 0 | 100 | 0
28 | > 10.8 | > 10.8 | 3.48 (≈ 9.71 µM) | COc1cccc(-c2cc(CC(=O)NCc3c(F)cccc3F)no2)c1 | > 10.8 | > 10.8 | 0 | 100 | 0
29 | > 8.59 | > 8.59 | 0.278 (≈ 0.971 µM) | Cc1cc(C(=O)Nc2nc(-c3cccnc3)cs2)on1 | > 8.59 | 4.16 (≈ 14.5 µM) | 25 | 0 | 20
30 | > 7.81 | > 7.81 | > 7.81 | Cc1cc(C(=O)Nc2nnc(-c3ccco3)o2)on1 | > 7.81 | > 7.81 | 25 | 100 | 20
31 | > 5.73 | > 5.73 | > 5.73 | O=C1C=CC(=O)N1c1ccccc1F | 1.81 (≈ 9.48 µM) | 3.28 (≈ 17.2 µM) | 0 | 100 | 20
